For 14 compounds, pKa, ΔTm and IC50 results are on record in ChEMBL document CHEMBL1125436, “Anthracene-9,10-diones as potential anticancer agents. Synthesis, DNA-binding, and biological studies on a series of 2,6-disubstituted derivatives” (J Med Chem, 1992).

Broadly, the pKa is the pH at which an ionisable group is half protonated. As a reminder, the IC50 is the point on the concentration scale where inhibition reaches its midpoint.

Data set [1] in a line: Estimated pKa value of the compound. Format: physicochemical.
Data set [2] concerns Nucleic Acid. As to the kind of experiment: Increase in Melting temperature (delta Tm) for Calf thymus DNA on interaction against ligand (mole ratio of 10:1). Format: functional. As to conditions: Bos taurus.
Data set [3] has as its system Nucleic Acid. As to the kind of experiment: Increase in Melting temperature (delta Tm) for Micrococcus lysodeikticus DNA on interaction against ligand (mole ratio of 10:1). Format: functional. As to conditions: Micrococcus luteus. The method, boiled down: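 M. lysodeikticus DNA (28% A+T) in HNE buffer pH 7.0, dialysed and centrifuged before use; DNAP 0.10 mM with ligand 0.01 mM (10:1). A260 monitored against temperature; Tm at midpoint of normalized curve, ΔTm versus native DNA; mean of at least three determinations.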

The next data set deals with L1210. As to the kind of experiment: In vitro extracellular concentration required to reduce cell population to 50% against L1210 leukemia cells. The data set is classed as functional, cell-based. As to conditions: Mus musculus. The method, boiled down:
(§1)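 Cells seeded at ca. […] cells mL⁻¹, grown 24 h and counted to confirm log growth, then given compound (acetic acid salt or free base) in aqueous solution. Exposure 2 days for L1210 and Walker 256, 6 days for V79. Surviving cells counted; percent growth inhibition versus untreated controls; value is extracellular concentration giving 50% reduction.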

The test system of data set [4] is Nucleic Acid. As to the kind of experiment: Compound was evaluated for the increase in melting temperature (delta Tm) for calf Thymus DNA on interaction with Ligand at DNAp to ligand ratio 40:1. The data set is classed as functional. The following applies: Bos taurus.
Data set [5] deals with Nucleic Acid. The data set is described as follows: Increase in Melting temperature (delta Tm) for Clostridium perfringens DNA on interaction against ligand (mole ratio of 10:1). The data set is classed as functional. In short, it runs like this: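 Working DNAP 0.10 mM and ligand 0.01 mM. Absorbance at 260 nm was followed against temperature. Tm was taken at the midpoint of the normalized curve and compared with native DNA; mean of ≥3 determinations.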

Data set [6] is described as follows: In vitro extracellular concentration required to reduce cell population to 50% against Walker 256 (WS) carcinoma cells. The data set is classed as functional, Rattus norvegicus. In short, it runs like this:
as §1

Data set [7] relates to Nucleic Acid. As to the kind of experiment: Compound was evaluated for the increase in melting temperature (delta Tm) for calf Thymus DNA on interaction with Ligand at DNAp to ligand ratio 20:1. Format: functional. As to conditions: Bos taurus.
Data set [8] is described as follows: In vitro extracellular concentration required to reduce cell population to 50% against Chinese hamster V79 cells. Format: functional, cell-based, Cricetulus griseus. In short, it runs like this: as §1
Data set [9] concerns Nucleic Acid. The data set is described as follows: Compound was evaluated for the increase in melting temperature (delta Tm) for calf Thymus DNA on interaction with Ligand at DNAp to ligand ratio 10:1. The data set is classed as functional. The following applies: Bos taurus.

As to `CCN(CC)CC(=O)Nc1ccc2c(c1)C(=O)c1ccc(NC(=O)CN(CC)CC)cc1C2=O`, in [1], the pKa was 10. The ΔTm was 13.5 with Nucleic Acid [2]; above 16.6 in the data set with Nucleic Acid [3]; 3.7 in the data set on Nucleic Acid [4]; 16.6 in the data set on Nucleic Acid [5]; 7.7 in the data set on Nucleic Acid [7]; 13.5 with Nucleic Acid [9]. Besides, the IC50 in the data set with L1210 came to 27000 nM; in [6] it was 19 µM; in [8], 18 µM.
As for `O=C(CCN1CCCCC1)Nc1ccc2c(c1)C(=O)c1ccc(NC(=O)CCN3CCCCC3)cc1C2=O`, the pKa in [1] was 10.4. For the same compound, the ΔTm with Nucleic Acid [2] was above 15.3; with Nucleic Acid [3], above 14.5; in the data set on Nucleic Acid [4], 3.7; with Nucleic Acid [5] it was above 18.9; in the data set on Nucleic Acid [7], 7.3; with Nucleic Acid [9] it was above 15.3. Also, the IC50 in the data set with L1210 amounted to 190 nM; in data set [6], 2 µM; in [8] it was 1.7 µM.
As for `O=C(CCN1CCOCC1)Nc1ccc2c(c1)C(=O)c1ccc(NC(=O)CCN3CCOCC3)cc1C2=O`, the pKa in data set [1] is 8. Besides, the IC50 was 570 nM in the data set with L1210, 4.2 µM in data set [6] and 1.6 µM in data set [8]. Also, the ΔTm with Nucleic Acid [7] came to 3; in the data set on Nucleic Acid [9], 4.9.
`O=C(CCN1CCN(CCO)CC1)Nc1ccc2c(c1)C(=O)c1ccc(NC(=O)CCN3CCN(CCO)CC3)cc1C2=O`: the pKa in data set [1] is 9.5. The IC50 in the data set with L1210 came out at 4200 nM; in [6], 6.6 µM; in data set [8], 19.5 µM. The ΔTm is 2.9 with Nucleic Acid [4], 4.6 with Nucleic Acid [7] and 7.2 with Nucleic Acid [9].
`O=C(CCN1CCC(CCO)CC1)Nc1ccc2c(c1)C(=O)c1ccc(NC(=O)CCN3CCC(CCO)CC3)cc1C2=O`: the pKa in [1] is 10. Further, the IC50 was determined as 2300 nM in the data set on L1210, 5.5 µM in [6] and 3.95 µM in data set [8]. Further, the ΔTm is 4.3 in the data set with Nucleic Acid [4], 8.3 in the data set on Nucleic Acid [7] and above 15 in the data set with Nucleic Acid [9].
For `CN1CCN(CCC(=O)Nc2ccc3c(c2)C(=O)c2ccc(NC(=O)CCN4CCN(C)CC4)cc2C3=O)CC1`, the pKa in data set [1] was 9. Further, the IC50 in the data set with L1210 was found to be 1700 nM; in data set [6], 3.1 µM; in data set [8], 1.8 µM. For the same compound, the ΔTm with Nucleic Acid [7] is 4.4; in the data set with Nucleic Acid [9], 9.2.
With `CN1CCN(CC(=O)Nc2ccc3c(c2)C(=O)c2ccc(NC(=O)CN4CCN(C)CC4)cc2C3=O)CC1`, the pKa in data set [1] is 9.5. In addition, the IC50 with L1210 turned out to be 6500 nM; in data set [6] it was 4.6 µM; in data set [8], 4.6 µM. Besides, the ΔTm in the data set on Nucleic Acid [4] came to 4.2; with Nucleic Acid [7] it was 8.2; in the data set on Nucleic Acid [9] it was 13.6.
For `O=C(CCN1CCCCC1CCO)Nc1ccc2c(c1)C(=O)c1ccc(NC(=O)CCN3CCCCC3CCO)cc1C2=O` (centres undefined), the pKa in data set [1] is 10. For the same compound, the ΔTm is above 15.3 in the data set with Nucleic Acid [2]; above 14.6 with Nucleic Acid [3]; 4.1 in the data set on Nucleic Acid [4]; above 18.5 in the data set with Nucleic Acid [5]; 9.2 with Nucleic Acid [7]; above 15.3 in the data set with Nucleic Acid [9]. Also, the IC50 was found to be 280 nM in the data set with L1210, 3.6 µM in [6] and 12 µM in [8].
Consider `O=C(CCN1CCCCC1CO)Nc1ccc2c(c1)C(=O)c1ccc(NC(=O)CCN3CCCCC3CO)cc1C2=O` (centres undefined), for which the pKa in data set [1] is 10. The results for the IC50 (in the data set with L1210; in data set [6]; in data set [8]) were 500 nM, 2.8 µM and 3.6 µM, respectively. Moreover, the ΔTm was 3.8 with Nucleic Acid [4], 7.9 in the data set on Nucleic Acid [7] and 14.4 in the data set on Nucleic Acid [9].
As to `O=C(CCN(CCO)CCO)Nc1ccc2c(c1)C(=O)c1ccc(NC(=O)CCN(CCO)CCO)cc1C2=O`, in data set [1], the pKa is 9. Also, the ΔTm with Nucleic Acid [2] is 10.9; with Nucleic Acid [3], above 15.7; in the data set on Nucleic Acid [4] it was 3.2; in the data set with Nucleic Acid [5] it was 11.7; in the data set with Nucleic Acid [7], 6.1; with Nucleic Acid [9], 10.9. The IC50 in the data set on L1210 is 4200 nM; in data set [6], above 100 µM; in data set [8] it was 25.5 µM.
For the compound `O=C(CN1CCOCC1)Nc1ccc2c(c1)C(=O)c1ccc(NC(=O)CN3CCOCC3)cc1C2=O`, in [1], the pKa is 7.4. Further, the IC50 in the data set on L1210 was above 100000 nM; in [6], above 100 µM; in [8], above 100 µM. Besides, the ΔTm in the data set with Nucleic Acid [4], in the data set on Nucleic Acid [7] and with Nucleic Acid [9] was 0.5 in each case.
For `O=C1c2c(O)ccc(O)c2C(=O)c2c(NCCNCCO)ccc(NCCNCCO)c21` [MITOXANTRONE], the pKa in [1] is 7.4. Besides, the ΔTm is above 15 in the data set with Nucleic Acid [2]; above 11.7 in the data set with Nucleic Acid [3]; above 26.4 with Nucleic Acid [5]; 7.4 in the data set on Nucleic Acid [7]; above 15 with Nucleic Acid [9]. For the same compound, the IC50 with L1210 was determined as 2 nM; in [6] it was 0.01 µM.
With `CCN(CC)CCC(=O)Nc1ccc2c(c1)C(=O)c1ccc(NC(=O)CCN(CC)CC)cc1C2=O`, the pKa in data set [1] was 10.8. Moreover, the ΔTm is above 15.5 in the data set on Nucleic Acid [2]; above 18.1 in the data set with Nucleic Acid [3]; 3.7 with Nucleic Acid [4]; above 20.5 in the data set on Nucleic Acid [5]; 7.7 in the data set with Nucleic Acid [7]; above 15.5 in the data set on Nucleic Acid [9]. Moreover, the IC50 came to 340 nM in the data set on L1210, 2.7 µM in data set [6] and 2.9 µM in [8].
In the case of `O=C(CN1CCCCC1)Nc1ccc2c(c1)C(=O)c1ccc(NC(=O)CN3CCCCC3)cc1C2=O`, the pKa in data set [1] is 10. The ΔTm in the data set on Nucleic Acid [2] worked out at 14.3; with Nucleic Acid [3], 18.4; in the data set on Nucleic Acid [5], 19; in the data set with Nucleic Acid [7], 8.2; in the data set with Nucleic Acid [9], 14.3. Besides, the IC50 with L1210 is 76000 nM; in [6], above 100 µM; in data set [8], 30 µM.
